Our source for the inhibition and MIC90 values is ChEMBL document CHEMBL5532690, “Antitubercular activity of 2-mercaptobenzothiazole derivatives targeting Mycobacterium tuberculosis type II NADH dehydrogenase” (RSC Med Chem, 2024).

The MIC90 is an inhibitory concentration at the 90% level, which refers to growth in some studies and to a panel of isolates in others. Lower therefore signals greater potency.

Converted amounts (≈) assume the structure as drawn. The source made the active and inactive calls. No cut-off for these calls is given here.

Assay [1] relates to Mycobacterium tuberculosis. Nature of the assay: Inhibition of NDH-2 in Mycobacterium tuberculosis transformed with pMV762-Peredox-mCherry assessed as change in NADH/NAD+ ratio at 59.16 ug/ml incubated for 24 hrs by fluorimetric assay. Conditions: dose 59.16 µg/ml.
Assay [2] deals with Mycobacterium tuberculosis. Description: Antitubercular activity against isoniazid-resistant Mycobacterium tuberculosis mc2 8243 measured after 10 days by liquid broth microdilution assay. The format is functional. Conditions: mc2 8243, 240 h, time 10 day. An outline of the steps: (§1)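 Broth microdilution in 7H9 with glycerol, ADS and 0.05% tyloxapol, supplemented with L-methionine, L-leucine (50 mg L−1 each), L-arginine (200 mg L−1) and D-pantothenate (24 mg L−1). Inoculum was diluted to OD600 0.005 (1.0 × 10^6 CFU ml−1) and added to two-fold serial dilutions. After 10 days at 37 °C, MIC was the lowest concentration without visible turbidity.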
(Broth dilution looks for growth in wells or tubes with falling amounts of substance.)

Assay [3] has as its system Mycobacterium tuberculosis. Description: Antitubercular activity against isoniazid and rifampicin resistant Mycobacterium tuberculosis mc2 8259 measured after 10 days by liquid broth microdilution assay. The format is functional. Conditions: mc2 8259, 240 h, time 10 day. An outline of the steps:
as §1

Assay [4] has as its system Mycobacterium tuberculosis. Nature of the assay: Antitubercular activity against rifampicin-resistant Mycobacterium tuberculosis mc2 8247 measured after 10 days by liquid broth microdilution assay. It counts as functional. Conditions: mc2 8247, 240 h, time 10 day. An outline of the steps: as §1
Assay [5] concerns Mycobacterium tuberculosis. Description: Inhibition of NDH-2 in Mycobacterium tuberculosis transformed with pMV762-Peredox-mCherry incubated for 24 hrs by fluorimetric assay. An outline of the steps: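 Peredox-mCherry reporter Mtb was grown in supplemented 7H9 to OD600 0.4–0.6 and inoculated onto compounds, then held at 37 °C for 24 h. Fluorescence was read at ex 400/em 510 nm and ex 587/em 615 nm. The green/red ratio was taken as NADH/NAD+. Triplicates; one-way ANOVA with Dunnett's test.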

Assay [6] concerns Mycobacterium tuberculosis. Description: Inhibition of NDH-2 in Mycobacterium tuberculosis transformed with pMV762-Peredox-mCherry assessed as change in NADH/NAD+ ratio at 2.5 ug/ml incubated for 24 hrs by fluorimetric assay. Conditions: dose 2.5 µg/ml.

Take `C=C(C)[C@H]1Cc2c(ccc3c2O[C@@H]2COc4cc(OC)c(OC)cc4[C@@H]2C3=O)O1` [ROTENONE]: in assay [1], the inhibition entry is “Active”.
For `NNC(=O)c1ccncc1` [ISONIAZID], the MIC90 was over 128 µg/mL in assay [2], over 128 µg/mL in assay [3] and 0.25 µg/mL (≈ 1.82 µM) in assay [4].
Consider `Cc1cc(C)c2nc(SCC(=O)NC3CCCCC3)sc2c1`, for which the results for the MIC90 in assay [2], in assay [3] and in assay [4] were 4 µg/mL (≈ 12 µM), 4 µg/mL (≈ 12 µM) and 8 µg/mL (≈ 23.9 µM), respectively. The inhibition entry in assay [5] is “Active”.
With `O=C(CSc1nc2c(Br)cc(F)cc2s1)NC1CCCCC1`, the MIC90 is 8 µg/mL (≈ 19.8 µM) in assay [2], 8 µg/mL (≈ 19.8 µM) in assay [3] and 4 µg/mL (≈ 9.92 µM) in assay [4].
As for `CC(C)/N=c1\cc2n(-c3ccc(Cl)cc3)c3ccccc3nc-2cc1Nc1ccc(Cl)cc1` [CLOFAZIMINE], the inhibition result in assay [6] is “inactive”.
For `CO[C@H]1/C=C/O[C@@]2(C)Oc3c(C)c(O)c4c(O)c(c(/C=N/N5CCN(C)CC5)c(O)c4c3C2=O)NC(=O)/C(C)=C\C=C\[C@H](C)[C@H](O)[C@@H](C)[C@@H](O)[C@@H](C)[C@H](OC(C)=O)[C@@H]1C` [RIFAMPIN], the MIC90 in assay [2] is 0.12 µg/mL (≈ 0.146 µM); in assay [3] it was over 128 µg/mL; in assay [4], over 128 µg/mL.
As for `O=C(CSc1nc2ccccc2c(=O)[nH]1)NC1CCCCC1`, the MIC90 in assay [2] was found to be 0.125 µg/mL (≈ 0.394 µM); in assay [3], 0.125 µg/mL (≈ 0.394 µM); in assay [4], 0.25 µg/mL (≈ 0.788 µM).
In the case of `CC(C)c1ccc2nc(SCC(=O)NC3CCCCC3)sc2c1`, the MIC90 in assay [2], in assay [3] and in assay [4] was 4 µg/mL (≈ 11.5 µM) each time. Also, in assay [5], the inhibition entry is “Active”.
